Data set [1] relates to Punta Toro virus. The data set can be described thus: Antiviral activity against Punta Toro virus Adames infected Syrian golden hamster assessed as mean viral titer per 0.1 g of liver at 15 mg/kg, po twice daily administered 4 hrs before viral challenge measured on day 4 of viral infection. In kind it is functional.
Data set [2] has as its system Punta Toro virus. The data set can be described thus: Antiviral activity against Punta Toro virus Adames infected Syrian golden hamster assessed as animals with detectable virus level in liver at 15 mg/kg, po twice daily administered 4 hrs before viral challenge measured on day 4 of viral infection. The class given is functional.
Data set [3] relates to Punta Toro virus. As to the kind of experiment: Antiviral activity against Punta Toro virus Adames infected Syrian golden hamster assessed as mean viral titer per 0.1 mL of serum at 60 mg/kg, po twice daily administered 4 hrs before viral challenge measured on day 4 of viral infection. In kind it is functional.
Data set [4] has as its system Punta Toro virus. The data set can be described thus: Antiviral activity against 500 PFU Punta Toro virus Adames infected C57BL/6 mouse assessed as animals with detectable virus level in serum at 5 mg/kg, po twice daily administered 4 hrs before viral challenge measured on day 3 of viral infection. The class given is functional. An outline of the steps: (§1)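 T-705 was suspended in 0.4% carboxymethylcellulose and given by oral gavage twice daily. Mice were infected subcutaneously with PTV. Five mice per group (10 placebo) were sacrificed on day 3 or 4. Liver homogenate or serum was serially diluted onto triplicate LLC-MK2 monolayers, and CPE was read at 6–8 days. The detection limit was 2.8 log10 CCID50 per 0.1 g liver or 0.1 ml serum.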

The subject of data set [5] is Punta Toro virus. The data set can be described thus: Antiviral activity against 500 PFU Punta Toro virus Adames infected C57BL/6 mouse assessed as mean serum ALT levels at 10 mg/kg, po twice daily administered 4 hrs before viral challenge measured on day 3 of viral infection. The class given is functional. An outline of the steps: (§2)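 Subcutaneous PTV infection was followed by oral gavage twice daily with drug suspended in 0.4% CMC. Serum was collected from 5 sacrificed mice per group (10 placebo) on day 3 or 4. ALT activity was measured by kinetic assay, and sham-infected mice set the baselines.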

Data set [6] has as its system Punta Toro virus. As to the kind of experiment: Antiviral activity against 500 PFU Punta Toro virus Adames infected C57BL/6 mouse assessed as protection against viral infection at 10 mg/kg, po twice daily for 5 to 7 days twice daily administered 4 hrs before viral challenge. In kind it is functional. An outline of the steps:
(§3)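 PTV was inoculated subcutaneously into mice in groups of 15 (25–30 placebo). Dosing was by oral gavage twice daily for 5–7 days, with T-705 suspended in 0.4% CMC and ribavirin in saline. Remaining animals were observed 21–28 days for survival and day of death. Test doses had first been checked for tolerance in uninfected animals.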

Data set [7] deals with Punta Toro virus. As to the kind of experiment: Antiviral activity against Punta Toro virus Adames infected Syrian golden hamster assessed as survival at 60 mg/kg, po twice daily for 6 days administered 4 hrs before viral challenge. In kind it is functional.
For data set [8], the system named is Punta Toro virus. As to the kind of experiment: Antiviral activity against 500 PFU Punta Toro virus Adames infected C57BL/6 mouse assessed as survival at 50 mg/kg, po twice daily for 5 days administered 4 hrs before viral challenge. The class given is functional, organism-based. The arrangement: dose 50 mg/kg. An outline of the steps: as §3
For data set [9], the system named is Punta Toro virus. The data set can be described thus: Antiviral activity against 500 PFU Punta Toro virus Adames infected C57BL/6 mouse assessed as mean viral titer per 0.1 mL of serum at 10 mg/kg, po twice daily administered 4 hrs before viral challenge measured on day 3 of viral infection. The class given is functional. The gist of the method:
(§4)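 Mice were infected subcutaneously with PTV and dosed by oral gavage twice daily; 5 per group (10 placebo) were killed on day 3 or 4. Liver homogenate or serum was serially diluted onto triplicate LLC-MK2 monolayers, and CPE was read 6–8 days later. 50% endpoints gave log10 CCID50 per 0.1 g liver or 0.1 ml serum. Detection range was 2.8–9.5; undetectable samples were assigned <2.8.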

Data set [10] concerns Punta Toro virus. As to the kind of experiment: Antiviral activity against 500 PFU Punta Toro virus Adames infected C57BL/6 mouse assessed as mean viral titer per 0.1 g of liver at 75 mg/kg, po administered 4 hrs before viral challenge measured on day 4 of viral infection. In kind it is functional. An outline of the steps: as §4
Data set [11] has as its system Punta Toro virus. The data set can be described thus: Antiviral activity against 500 PFU Punta Toro virus Adames infected C57BL/6 mouse assessed as animals with detectable virus level in liver at 50 mg/kg, po twice daily administered 4 hrs before viral challenge measured on day 4 of viral infection. The class given is functional. An outline of the steps: as §1
A further data set concerns Enterovirus C. As to the kind of experiment: Antiviral activity against Poliovirus. In kind it is functional, organism-based.
In data set [12] the test system is Punta Toro virus. The data set can be described thus: Antiviral activity against Punta Toro virus Adames infected Syrian golden hamster assessed as mean viral titer per 0.1 mL of serum at 15 mg/kg, po twice daily administered 4 hrs before viral challenge measured on day 4 of viral infection. The class given is functional.
Data set [13] has as its system Pichinde virus. The data set can be described thus: Antiviral activity against Pichinde virus An 4763 infected Syrian golden hamster assessed as mean day of death at 30 mg/kg, po twice daily for 7 days administered 4 hrs before viral-challenge. The class given is functional.
For data set [14], the system named is Pichinde virus. The data set can be described thus: Antiviral activity against Pichinde virus An 4763 infected Syrian golden hamster assessed as mean viral titer per 0.1 mL of serum at 60 mg/kg, po twice daily for 7 days administered 4 hrs before viral-challenge measured on day 7 of viral infection. The class given is functional.
Data set [15] has as its system Pichinde virus. As to the kind of experiment: Antiviral activity against Pichinde virus An 4763 infected Syrian golden hamster assessed as mean viral titer per 0.1 mL of serum at 15 mg/kg, po twice daily for 7 days administered 4 hrs before viral-challenge measured on day 7 of viral infection. In kind it is functional.
For data set [16], the system named is Pichinde virus. As to the kind of experiment: Antiviral activity against Pichinde virus An 4763 infected Syrian golden hamster assessed as animals with detectable virus level in serum at 60 mg/kg, po twice daily for 7 days administered 4 hrs before viral-challenge measured on day 7 of viral infection. The class given is functional.
The subject of data set [17] is Pichinde virus. The data set can be described thus: Antiviral activity against Pichinde virus An 4763 infected Syrian golden hamster assessed as animals with detectable virus level in serum at 30 mg/kg, po twice daily for 7 days administered 4 hrs before viral-challenge measured on day 7 of viral infection. In kind it is functional.
Data set [18] deals with Punta Toro virus. The data set can be described thus: Antiviral activity against 500 PFU Punta Toro virus Adames infected C57BL/6 mouse assessed as animals with detectable virus level in serum at 100 mg/kg, po twice daily administered 4 hrs before viral challenge measured on day 4 of viral infection. The class given is functional. The gist of the method:
as §1

The subject of data set [19] is Punta Toro virus. The data set can be described thus: Antiviral activity against 500 PFU Punta Toro virus Adames infected C57BL/6 mouse assessed as mean serum ALT levels at 200 mg/kg, po twice daily administered 4 hrs before viral challenge measured on day 4 of viral infection. The class given is functional. An outline of the steps: as §2
Data set [20] concerns Punta Toro virus. As to the kind of experiment: Antiviral activity against 500 PFU Punta Toro virus Adames infected C57BL/6 mouse assessed as inhibition of liver damage at 200 mg/kg, po twice daily administered 4 hrs before viral challenge measured on day 4 of viral infection. The class given is functional, organism-based. More on the design: dose 200 mg/kg. An outline of the steps: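 Mice were infected with PTV subcutaneously and dosed by oral gavage twice daily (0.4% CMC vehicle). Five animals per group (10 placebo) were sacrificed on day 3 or 4. Livers were scored 0–4 for hepatic icterus, where 0 is normal and 4 is maximal yellow coloration.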

Data set [21] in a line: Cytotoxicity against african green monkey Vero cells after 7 to 8 days by neutral-red dye uptake assay. In kind it is cell-based. Particulars: chlorocebus sabaeus. The gist of the method: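 Subconfluent (50-70%) Vero cells received half-log drug dilutions without virus and were held at 37°C, 5% CO2 for 7-8 days. Cells were stained with 0.034% neutral red for 2 h, and the dye was extracted 30 min in ethanol with Sorenson's citrate buffer. Absorbance was read at 540 nm as % of untreated controls. CC50 was derived by regression.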

Data set [22] relates to Pichinde virus. As to the kind of experiment: Antiviral activity against Pichinde virus An 4763 infected Syrian golden hamster assessed as survival at 50 mg/kg, po twice daily for 7 days administered 24 hrs post viral-challenge. In kind it is functional, organism-based. The arrangement: dose 50 mg/kg.
For data set [23], the system named is Punta Toro virus. The data set can be described thus: Antiviral activity against 500 PFU Punta Toro virus Adames infected C57BL/6 mouse assessed as animals with detectable virus level in serum at 75 mg/kg, po twice daily administered 4 hrs before viral challenge measured on day 4 of viral infection. In kind it is functional. An outline of the steps:
as §1

From ChEMBL document CHEMBL1154414, “In vitro and in vivo activities of T-705 against arenavirus and bunyavirus infections” (Antimicrob Agents Chemother, 2007) come the findings set out here.

Calls of active or inactive are those of the source. No cut-off for these calls is given here.

For `NC(=O)c1nc(F)cnc1O` [FAVIPIRAVIR], the log10CCID50 is greater than 6.9 in the data set with Punta Toro virus [1]; less than 3.8 in the data set with Punta Toro virus [3]; 6.2 in the data set on Punta Toro virus [9]; less than 2.8 in the data set with Punta Toro virus [10]; less than 4.1 in the data set with Punta Toro virus [12]; less than 2.8 in the data set on Pichinde virus [14]. Also, the log10CCID50 with Pichinde virus [15] is less than 5.3. Also, the Activity in the data set with Punta Toro virus [2] amounted to 100%; with Punta Toro virus [4] it was 100%; in the data set with Punta Toro virus [5] it was 501 IU/L; in the data set on Punta Toro virus [6], 90%; in the data set on Punta Toro virus [11] it was 0%; in the data set with Pichinde virus [13], 12.5 days. In addition, the Activity with Pichinde virus [16] turned out to be 0%; with Pichinde virus [17], 80%; in the data set on Punta Toro virus [18], 0%; in the data set on Punta Toro virus [19], 37 IU/L. Besides, in the data set on Punta Toro virus [7], the survival at 60 mg/kg stood at 90%. The result in the data set on Punta Toro virus [8] and in the data set with Punta Toro virus [20] was Active. Also, in the data set on Enterovirus C, the concentration for a half-maximal effect (EC50) was determined as 31 µM.

`NC(=O)c1ncn([C@@H]2O[C@H](CO)[C@@H](O)[C@H]2O)n1` [RIBAVIRIN]: half-maximal cytotoxicity in [21] (CC50) was put at 156 µM. In addition, the outcome with Pichinde virus [22] was Active. Moreover, in the data set on Punta Toro virus [23], the Activity is reported as 20%.
